The values below come from ChEMBL document CHEMBL1129508, “Betulinic acid derivatives: a new class of specific inhibitors of human immunodeficiency virus type 1 entry” (J Med Chem, 1996).

The test system of assay [1] is Human immunodeficiency virus 1. Kind of assay: Inhibitory activity tested against the HIV-1 in MT-4 cells. It counts as functional, organism-based. The following applies: Human immunodeficiency virus 1, MT4. A digest of the protocol:
(§1)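 HIV-1-induced cytopathicity in CEM 4 or MT-4 cell cultures was assessed by counting viable cells after MTT (3-(4,5-dimethylthiazol-2-yl)-2,5-diphenyltetrazolium bromide) staining. IC50 is the concentration that inhibits cytopathicity by 50%. For routine testing, the highest concentration was generally 3 µM, because solubility was limited above 10 µM.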

The test system of assay [2] is Human immunodeficiency virus 1. Kind of assay: Inhibitory activity tested against the HIV-1 in CEM cells. The class given is functional, organism-based. The following applies: Human immunodeficiency virus 1, CCRF-CEM. In short, it runs like this: as §1

pIC50: −log10 of the molar value.

Consider `C=C(C)[C@@H]1CC[C@]2(C(=O)NCCCCCCCC(=O)N[C@@H](CO)C(=O)O)CC[C@]3(C)[C@H](CCC4[C@@]5(C)CC[C@H](O)C(C)(C)[C@@H]5CC[C@]43C)[C@@H]12` (stereo not given in full), for which the pIC50 in assay [1] and in assay [2] was 6.60 each time. Take `C=C(C)[C@@H]1CC[C@]2(C(=O)NCCCCCCCC(=O)N3CCC[C@H]3C(=O)O)CC[C@]3(C)[C@H](CCC4[C@@]5(C)CC[C@H](O)C(C)(C)[C@@H]5CC[C@]43C)[C@@H]12` (stereo not given in full): the pIC50 in assay [1] is 7.24; in assay [2] it was 6.19. For the compound `C=C(C)[C@@H]1CC[C@]2(C(=O)NCCCCCCCC(=O)NCC(C)C(=O)O)CC[C@]3(C)[C@H](CCC4[C@@]5(C)CC[C@H](O)C(C)(C)[C@@H]5CC[C@]43C)[C@@H]12` (stereo not given in full), the pIC50 in assay [2] is 6.89. As to `C=C(C)[C@@H]1CC[C@]2(C(=O)NCCCCCCCCC(=O)O)CC[C@]3(C)[C@H](CCC4[C@@]5(C)CC[C@H](O)C(C)(C)[C@@H]5CC[C@]43C)[C@@H]12` (stereo not given in full), the pIC50 in assay [1] is 5.47; in assay [2], 6.38.

For `C=C(C)[C@@H]1CC[C@]2(C(=O)NCCCCCCCC(=O)NCCC(=O)O)CC[C@]3(C)[C@H](CCC4[C@@]5(C)CC[C@H](O)C(C)(C)[C@@H]5CC[C@]43C)[C@@H]12` (stereo not given in full), the results for the negative logarithm of the IC50 (pIC50) in assay [1] and in assay [2] were 7.03 and 7.00, respectively. With `C=C(C)[C@@H]1CC[C@]2(C(=O)NCCCCCCCC(=O)N[C@@H](CCCCN)C(=O)O)CC[C@]3(C)[C@H](CCC4[C@@]5(C)CC[C@H](O)C(C)(C)[C@@H]5CC[C@]43C)[C@@H]12` (stereo not given in full), the pIC50 in assay [2] is 5.00. The compound `C=C(C)[C@@H]1CC[C@]2(C(=O)NCCCCCCCC(=O)Nc3cccc(C(=O)O)c3)CC[C@]3(C)[C@H](CCC4[C@@]5(C)CC[C@H](O)C(C)(C)[C@@H]5CC[C@]43C)[C@@H]12` (stereo not given in full) showed a pIC50 in assay [2] of 7.10. As to `C=C(C)[C@@H]1CC[C@]2(C(=O)NCCCCCCCNC(=O)CCC(=O)O)CC[C@]3(C)[C@H](CCC4[C@@]5(C)CC[C@H](O)C(C)(C)[C@@H]5CC[C@]43C)[C@@H]12` (stereo not given in full), the pIC50 is 7.28 in assay [1] and 7.02 in assay [2].

As to `C=C(C)[C@@H]1CC[C@]2(C(=O)NCCCCCCCC(=O)N[C@H](CCC(=O)O)CC(C)C)CC[C@]3(C)[C@H](CCC4[C@@]5(C)CC[C@H](O)C(C)(C)[C@@H]5CC[C@]43C)[C@@H]12` (stereo not given in full), the negative-log IC50 (pIC50) in assay [1] is 7.07; in assay [2] it was 7.28. As to `C=C(C)[C@@H]1CC[C@]2(C(=O)NCCCCCCCC(=O)N[C@@H](CC(C)C)[C@@H](O)CC(=O)O)CC[C@]3(C)[C@H](CCC4[C@@]5(C)CC[C@H](O)C(C)(C)[C@@H]5CC[C@]43C)[C@@H]12` (stereo not given in full), the pIC50 is 7.40 in assay [1] and 7.30 in assay [2]. Consider `C=C(C)[C@@H]1CC[C@]2(C(=O)NCCCCCCCNC(=O)c3ccccc3C(=O)O)CC[C@]3(C)[C@H](CCC4[C@@]5(C)CC[C@H](O)C(C)(C)[C@@H]5CC[C@]43C)[C@@H]12` (stereo not given in full), for which the pIC50 in assay [2] is 5.74. Turning to `C=C(C)[C@@H]1CC[C@]2(C(=O)NCCCCCCCC(=O)N(C)CC(=O)O)CC[C@]3(C)[C@H](CCC4[C@@]5(C)CC[C@H](O)C(C)(C)[C@@H]5CC[C@]43C)[C@@H]12` (stereo not given in full), the pIC50 in assay [1] is 6.48; in assay [2], 6.60.

With `C=C(C)[C@@H]1CC[C@]2(C(=O)NCCCCCCCC(=O)N[C@@H](Cc3ccccc3)[C@@H](O)CC(=O)O)CC[C@]3(C)[C@H](CCC4[C@@]5(C)CC[C@H](O)C(C)(C)[C@@H]5CC[C@]43C)[C@@H]12` (stereo not given in full), the pIC50 in assay [1] was 7.48; in assay [2], 6.89. The matching figures for `C=C(C)[C@@H]1CC[C@]2(C(=O)NCCCCCCCC(=O)NCC(O)CC(=O)O)CC[C@]3(C)[C@H](CCC4[C@@]5(C)CC[C@H](O)C(C)(C)[C@@H]5CC[C@]43C)[C@@H]12` (stereo not given in full): 7.48 and 6.70. As for `C=C(C)[C@@H]1CC[C@]2(C(=O)NCCCCCCCNC(=O)CCCC(=O)O)CC[C@]3(C)[C@H](CCC4[C@@]5(C)CC[C@H](O)C(C)(C)[C@@H]5CC[C@]43C)[C@@H]12` (stereo not given in full), the pIC50 in assay [2] was 7.70.

For `C=C(C)[C@@H]1CC[C@]2(C(=O)NCCCCCCCC(=O)NC(C)CC(=O)O)CC[C@]3(C)[C@H](CCC4[C@@]5(C)CC[C@H](O)C(C)(C)[C@@H]5CC[C@]43C)[C@@H]12` (stereo not given in full), in assay [2], the pIC50 was 6.89. Still for that read-out and setting: next, `C=C(C)[C@@H]1CC[C@]2(C(=O)NCCCCCCCC(=O)NCCCCC(=O)O)CC[C@]3(C)[C@H](CCC4[C@@]5(C)CC[C@H](O)C(C)(C)[C@@H]5CC[C@]43C)[C@@H]12` (stereo not given in full): 7.21. Consider `C=C(C)[C@@H]1CC[C@]2(C(=O)NCCCCCCCC(=O)Nc3ccc(C(=O)O)cc3)CC[C@]3(C)[C@H](CCC4[C@@]5(C)CC[C@H](O)C(C)(C)[C@@H]5CC[C@]43C)[C@@H]12` (stereo not given in full), for which the values for the pIC50 in assay [1] and in assay [2] were 7.59 and 7.15, respectively.

As to `C=C(C)[C@@H]1CC[C@]2(C(=O)NCCCCCCCC(=O)O)CC[C@]3(C)[C@H](CCC4[C@@]5(C)CC[C@H](O)C(C)(C)[C@@H]5CC[C@]43C)[C@@H]12` (stereo not given in full), the pIC50 in assay [1] was 6.33; in assay [2], 6.12.

For `C=C(C)[C@@H]1CC[C@]2(C(=O)NCCCCCCCCCCCC(=O)O)CC[C@]3(C)[C@H](CCC4[C@@]5(C)CC[C@H](O)C(C)(C)[C@@H]5CC[C@]43C)[C@@H]12` (stereo not given in full), the figures for the pIC50 in assay [1] and in assay [2] were 6.60 and 6.26, respectively.

Regarding `C=C(C)[C@@H]1CC[C@]2(C(=O)NCCCCCCCC(=O)N[C@@H](C)C(=O)O)CC[C@]3(C)[C@H](CCC4[C@@]5(C)CC[C@H](O)C(C)(C)[C@@H]5CC[C@]43C)[C@@H]12` (stereo not given in full), the pIC50 was 7.21 in assay [1] and 7.04 in assay [2]. In assay [2], `C=C(C)[C@@H]1CC[C@]2(C(=O)NCCCCCCCC(=O)NC(CC(=O)O)C(F)(F)F)CC[C@]3(C)[C@H](CCC4[C@@]5(C)CC[C@H](O)C(C)(C)[C@@H]5CC[C@]43C)[C@@H]12` (stereo not given in full) showed a pIC50 of 6.81. Consider `C=C(C)[C@@H]1CC[C@]2(C(=O)NCCCCCCCC(=O)N[C@H](CO)C(=O)O)CC[C@]3(C)[C@H](CCC4[C@@]5(C)CC[C@H](O)C(C)(C)[C@@H]5CC[C@]43C)[C@@H]12` (stereo not given in full), for which the pIC50 in assay [2] was 5.72. With `C=C(C)[C@@H]1CC[C@]2(C(=O)NCCCCCCCCCC(=O)O)CC[C@]3(C)[C@H](CCC4[C@@]5(C)CC[C@H](O)C(C)(C)[C@@H]5CC[C@]43C)[C@@H]12` (stereo not given in full), the results for the pIC50 in assay [1] and in assay [2] were 6.38 and 6.22, respectively. Regarding `C=C(C)[C@@H]1CC[C@]2(C(=O)NCCCCCCCC(=O)N[C@@H](CC(N)=O)C(=O)O)CC[C@]3(C)[C@H](CCC4[C@@]5(C)CC[C@H](O)C(C)(C)[C@@H]5CC[C@]43C)[C@@H]12` (stereo not given in full), in assay [2], the pIC50 was 6.02. The compound `C=C(C)[C@@H]1CC[C@]2(C(=O)NCCCCCCCC(=O)N[C@@H](Cc3ccccc3)C(=O)O)CC[C@]3(C)[C@H](CCC4[C@@]5(C)CC[C@H](O)C(C)(C)[C@@H]5CC[C@]43C)[C@@H]12` (stereo not given in full) showed a pIC50 in assay [2] of 5.70. In the case of `C=C(C)[C@@H]1CC[C@]2(C(=O)NCCCCCCCC(=O)N[C@@H](CC(=O)O)C(=O)O)CC[C@]3(C)[C@H](CCC4[C@@]5(C)CC[C@H](O)C(C)(C)[C@@H]5CC[C@]43C)[C@@H]12` (stereo not given in full), the pIC50 in assay [2] was 4.74. In assay [2], `C=C(C)[C@@H]1CC[C@]2(C(=O)NCCCCCCCC(=O)NC(F)CC(=O)O)CC[C@]3(C)[C@H](CCC4[C@@]5(C)CC[C@H](O)C(C)(C)[C@@H]5CC[C@]43C)[C@@H]12` (stereo not given in full) showed a pIC50 of 7.02. For the compound `C=C(C)[C@@H]1CC[C@]2(C(=O)NCCCCCCCNC(=O)c3cccc(C(=O)O)c3)CC[C@]3(C)[C@H](CCC4[C@@]5(C)CC[C@H](O)C(C)(C)[C@@H]5CC[C@]43C)[C@@H]12` (stereo not given in full), the values for the pIC50 in assay [1] and in assay [2] were 7.40 and 6.98, respectively. For the compound `C=C(C)[C@@H]1CC[C@]2(C(=O)NCCCCCCCCCCC(=O)O)CC[C@]3(C)[C@H](CCC4[C@@]5(C)CC[C@H](O)C(C)(C)[C@@H]5CC[C@]43C)[C@@H]12` (stereo not given in full), the pIC50 in assay [1] was 6.35; in assay [2], 6.64.

Turning to `C=C(C)[C@@H]1CC[C@]2(C(=O)NCCCCCCCC(=O)N[C@@H](CC(C)C)[C@H](O)CC(=O)O)CC[C@]3(C)[C@H](CCC4[C@@]5(C)CC[C@H](O)C(C)(C)[C@@H]5CC[C@]43C)[C@@H]12` (stereo not given in full), the values for the pIC50 in assay [1] and in assay [2] were 7.36 and 7.30, respectively. As to `C=C(C)[C@@H]1CC[C@]2(C(=O)NCCCCCCCNC(=O)c3ccc(C(=O)O)cc3)CC[C@]3(C)[C@H](CCC4[C@@]5(C)CC[C@H](O)C(C)(C)[C@@H]5CC[C@]43C)[C@@H]12` (stereo not given in full), the results for the negative-log IC50 (pIC50) in assay [1] and in assay [2] were 7.66 and 6.96, respectively. Turning to `C=C(C)[C@@H]1CC[C@]2(C(=O)NCCCCCCCC(=O)NC(C)(C)C(=O)O)CC[C@]3(C)[C@H](CCC4[C@@]5(C)CC[C@H](O)C(C)(C)[C@@H]5CC[C@]43C)[C@@H]12` (stereo not given in full), the pIC50 in assay [1] was 7.05; in assay [2], 6.88. Consider `C=C(C)[C@@H]1CC[C@]2(C(=O)NCCCCCCCC(=O)NC(CC(=O)O)c3ccccc3)CC[C@]3(C)[C@H](CCC4[C@@]5(C)CC[C@H](O)C(C)(C)[C@@H]5CC[C@]43C)[C@@H]12` (stereo not given in full), for which the pIC50 is 7.33 in assay [1] and 7.07 in assay [2]. On to `C=C(C)[C@@H]1CC[C@]2(C(=O)NCCCCCCCC(=O)N3CCCC(C(=O)O)C3)CC[C@]3(C)[C@H](CCC4[C@@]5(C)CC[C@H](O)C(C)(C)[C@@H]5CC[C@]43C)[C@@H]12` (stereo not given in full), for which the pIC50 in assay [2] is 6.73.

Take `C=C(C)[C@@H]1CC[C@]2(C(=O)NCCCCCCCC(=O)NCC(=O)O)CC[C@]3(C)[C@H](CC[C@@H]4[C@@]5(C)CC[C@H](O)C(C)(C)[C@@H]5CC[C@]43C)[C@@H]12`: the pIC50 in assay [1] was 6.81; in assay [2], 6.82. With `C=C(C)[C@@H]1CC[C@]2(C(=O)NCCCCCCCNC(=O)CC(=O)O)CC[C@]3(C)[C@H](CCC4[C@@]5(C)CC[C@H](O)C(C)(C)[C@@H]5CC[C@]43C)[C@@H]12` (stereo not given in full), the pIC50 is 7.47 in assay [1] and 7.30 in assay [2].
